The record followed here is ChEMBL document CHEMBL4513216, “Probing the Open Global Health Chemical Diversity Library for Multistage-Active Starting Points for Next-Generation Antimalarials” (ACS Infect Dis, 2020).

SMILES strings stand for the structures.

A short description of the series: Toxicity liver stage against HepG2, at 10uM. In kind it is cell-based. Further details: test concentration 10 uM, cell line HepG2-A16-CD81EGFP. The conditions noted are these: human, HepG2-A16-CD81EGFP cells; read-out: INHIBITION
In a few lines: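 Uninfected HepG2-A16-CD81EGFP cells, 3 × 10^3 per well, 1536-well, plated on prespotted compound at 10 μM final, parasite-free screening media added to match infected plates; puromycin 10 μM positive, DMSO 0.5% negative; run in parallel with 48 h PbLuc assay at 37 °C, 5% CO2; viability by CellTiter-Glo luminescence, normalized to controls.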
Turning to `O=C1CSC(c2ccc3c(c2)OCO3)c2cnn(C3CCCCC3)c2N1` (stereo not given), the cytotoxicity at 10 µM was -6.06%.

For `COC(=O)c1cccc(C(=O)NCc2ccc(C)o2)n1`, the cytotoxicity at 10 µM worked out at 11.5%.

`Cc1cc(=O)n2nc(CNc3cc(Cl)ccc3C)nc2[nH]1`: the cytotoxicity at 10 µM was -5.64%.

As for `COc1ccc(NC(=O)c2cnc(N3CCN(C)CC3)nc2C)cc1`, the cytotoxicity at 10 µM was -3.45%.

In the case of `CN1CCC(N(C)C(=O)c2cnn(-c3cc(F)ccc3F)c2N)CC1`, the cytotoxicity at 10 µM was -8.47%.

With `CN(C)CCCNC(=O)c1nc(Cc2c(Cl)cccc2Cl)no1`, the cytotoxicity at 10 µM is -0.31%.

For `CN(C)S(=O)(=O)N1CCC(c2nnc(C(F)(F)F)o2)CC1`, the cytotoxicity at 10 µM was 3.79%.

`CS(=O)(=O)N1C[C@@H](C(=O)Nc2cnccn2)C[C@H]2OCC[C@H]21`: the cytotoxicity at 10 µM amounted to 17.3%.

Consider `CCN(CC)c1ccc2ccc(C(=O)O)cn12`, for which the cytotoxicity at 10 µM came to 1.42%.

For `Cc1nnn2c1COC(CNCc1ccncc1)C2` (stereo not given), the cytotoxicity at 10 µM is 7.48%.

With `CCNC(=O)Cc1n[nH]c(-c2cncc(Br)c2)n1`, the cytotoxicity at 10 µM amounted to 1.2%.

On to `CCC1=NC(SCC(=O)c2ccc(C)cc2)c2cc(CC)sc2N1` (stereo not given), for which the cytotoxicity at 10 µM stood at 9.76%.

On to `CCCN(CCC)C(=O)Cn1c(SC)nc2ccsc2c1=O`, for which the cytotoxicity at 10 µM is 3.88%.

`Cc1nccn1CCC1CCN(C(C)C)CC1`: the cytotoxicity at 10 µM is -20.7%.

Turning to `Cn1c(CN2CCOC(CCc3ccncn3)C2)nc2ccccc21` (stereo not given), the cytotoxicity at 10 µM is -4.42%.

`c1cc(-c2nnc(C3CCCN(CC4CCCCC4)C3)o2)ccn1` (stereo not given): the cytotoxicity at 10 µM was -12.1%.

In the case of `Cc1nn(C)cc1CN1CCc2c(nc(-c3ccccn3)[nH]c2=O)C1`, the cytotoxicity at 10 µM was -32.1%.

Regarding `Cn1nccc1C(=O)N1CCOC(Cc2cccnc2)C1` (stereo not given), the cytotoxicity at 10 µM was -7.95%.

`CC(=O)N1CCCC1c1nccnc1Nc1cccc(C)n1` (stereo not given): the cytotoxicity at 10 µM turned out to be 1.31%.

Take `Cc1cc(C)n2cc(CN3CCC(N4CCN(C)C4=O)CC3)nc2n1`: the cytotoxicity at 10 µM stood at 3.66%.

Consider `Cc1cc(C)n(CC2CCCN2Cc2cccc(C#N)c2)n1` (stereo not given), for which the cytotoxicity at 10 µM was 11.2%.

For `Cc1cc(C)n(CCCNC(=O)NCc2c(C)cc(C)[nH]c2=O)n1`, the cytotoxicity at 10 µM was -1.12%.

`CC(NC(=O)NCCn1ccnc1)c1nncn1C` (stereo not given): the cytotoxicity at 10 µM is -8.92%.

On to `Cc1cc(CNCC2CCCN(C(=O)OC(C)(C)C)C2)no1` (stereo not given), for which the cytotoxicity at 10 µM stood at 6.22%.

On to `COCC(=O)N1CCN(Cc2csc(-c3ncccn3)n2)CC1`, for which the cytotoxicity at 10 µM is -11.3%.

In the case of `CSC(C)C(=O)NCCC(=O)N1CCN(c2ccccn2)CC1` (stereo not given), the cytotoxicity at 10 µM amounted to 3.05%.

In the case of `Cc1ccc(NC(=O)CNc2ccccc2C(N)=O)c(C)c1`, the cytotoxicity at 10 µM was 1.15%.

As for `O=C(c1ccc(=O)[nH]n1)N1CCc2ccccc21`, the cytotoxicity at 10 µM came out at 37.9%.

With `COc1c(C(=O)N2CCOC(c3cccs3)C2)c(C)nn1C` (stereo not given), the cytotoxicity at 10 µM is -0.43%.

In the case of `Cc1cccc(C(=O)Nc2cccc3c2C(=O)NC3)n1`, the cytotoxicity at 10 µM is 1.14%.

With `Cc1cccc(C2CCCCN2C(=O)CCCS(C)(=O)=O)c1C` (stereo not given), the cytotoxicity at 10 µM was determined as 4.96%.

Turning to `Cc1ccc(C(=O)N2CCN(c3ccnc4ccsc34)CC2)o1`, the cytotoxicity at 10 µM came to 38.7%.

As for `NC(=O)NC(=O)CNC1(c2ccc(Cl)cc2)CCCC1`, the cytotoxicity at 10 µM worked out at 15.7%.

Turning to `Cc1nnc(CN2CCCC2c2ccc(C(C)(C)C)cc2)o1` (stereo not given), the cytotoxicity at 10 µM is -8.48%.

Consider `COc1ccc(COCC(O)CN(C)c2ccc(C)cc2C)cc1` (stereo not given), for which the cytotoxicity at 10 µM turned out to be 1.6%.

Take `CCC(C)(NCc1ncc(C(C)C)o1)c1nccs1` (stereo not given): the cytotoxicity at 10 µM was determined as 18.9%.

In the case of `CC(=O)N1CCC(NC(=O)NCCCc2cn[nH]c2C)CC1`, the cytotoxicity at 10 µM is -4.2%.

As to `COC(C)(C)CC(C)NC(=O)NC1CCN(Cc2ccccn2)CC1` (stereo not given), the cytotoxicity at 10 µM was determined as 4.83%.

Consider `CCS(=O)(=O)NCCCNC(=O)N(C)C(C)c1ccccn1` (stereo not given), for which the cytotoxicity at 10 µM was 7.31%.

As to `COCc1ccccc1NC(=O)[C@@H]1CCCN1C(=O)c1ccco1`, the cytotoxicity at 10 µM is -6.34%.

For `O=C1[C@H]2CN(Cc3ccoc3)C[C@@H]2CCN1Cc1cccnc1`, the cytotoxicity at 10 µM was -71.5%.

Regarding `CCOCc1ncn2c1CN(C(=O)c1ccoc1)CC2`, the cytotoxicity at 10 µM is -72.6%.

As for `O=C(c1cccs1)N1CCCn2cnc(COCC3CC3)c2C1`, the cytotoxicity at 10 µM was -81.3%.

Consider `Cn1cc(C2COC3(CCN(C(=O)Cn4cccn4)CC3)C2)cn1` (stereo not given), for which the cytotoxicity at 10 µM came to 2.7%.

Regarding `O=C(c1ccoc1)N1CCCn2cnc(COCC3CC3)c2C1`, the cytotoxicity at 10 µM was determined as 2.47%.

With `Cc1cncc(C(=O)N2Cc3ccccc3C3(CCN(C)CC3)C2)c1`, the cytotoxicity at 10 µM turned out to be 4.37%.

For the compound `Cc1ccc(C(=O)N2C[C@H]3CCC[C@@]3(COCc3cccnc3)C2)s1`, the cytotoxicity at 10 µM worked out at 3.24%.

On to `CCN(CC)C(=O)Cn1cc(C(=O)NCCc2nc(C)c(C)s2)nn1`, for which the cytotoxicity at 10 µM stood at 2.22%.

As to `OCC1CCCCN1CCn1ccnc1-c1nc2ccccc2[nH]1` (stereo not given), the cytotoxicity at 10 µM was found to be 8.89%.

Regarding `CN(Cc1ccc(-n2cccn2)cc1)Cc1ncc[nH]1`, the cytotoxicity at 10 µM stood at 1.79%.

In the case of `Cc1cnc(N2CCCC(c3ccccc3)C2)nc1-c1ncnn1C` (stereo not given), the cytotoxicity at 10 µM is -1.79%.

With `c1cc2c(cc1-c1noc3c1CN(C1CCC1)CC3)OCO2`, the cytotoxicity at 10 µM is -18.4%.

Consider `CC(C)(C)CCN1CCCC(Cn2cc(CCO)nn2)C1` (stereo not given), for which the cytotoxicity at 10 µM is -13.9%.

As for `CCc1cc(C(C)Nc2nc(-c3cccnc3)nc3c2CNC3)on1` (stereo not given), the cytotoxicity at 10 µM amounted to 16.9%.

As to `Cc1c[nH]c(CN2CCCCC2CCN(C)C)c(C)c1=O` (stereo not given), the cytotoxicity at 10 µM is -2.97%.

Consider `Cc1nc[nH]c1CN1CCC(CNC(=O)c2cccc3cnccc23)C1` (stereo not given), for which the cytotoxicity at 10 µM is -10.1%.

For the compound `CC[C@@H](c1ccccc1)n1c(CCN)n[nH]c1=O`, the cytotoxicity at 10 µM was 5.33%.

For the compound `O=C(O)[C@@]12CN(c3cnccn3)C[C@@H]1CN(C1CCCC1)C2`, the cytotoxicity at 10 µM was -10.3%.

As for `CN(Cc1cccnc1)c1nccc(N2CCN[C@H]3CS(=O)(=O)C[C@H]32)n1`, the cytotoxicity at 10 µM turned out to be 5.82%.

As for `Cc1ccc(NC(=O)[C@H]2C[C@H](C(=O)O)CN(CC3CC3)C2)cn1`, the cytotoxicity at 10 µM came to 0.999%.

On to `CCNC(=O)[C@@H]1C[C@H](NC(=O)Cn2ccnc2)CN1Cc1ccsc1`, for which the cytotoxicity at 10 µM was found to be 5.89%.

In the case of `CN(CCO)Cc1nnc(C2CCN(C(=O)C3CCOCC3)CC2)n1C`, the cytotoxicity at 10 µM was 2.01%.

Take `CN(Cc1ccncn1)C(=O)CCC(=O)NC1CCCC1`: the cytotoxicity at 10 µM is -1.01%.

For the compound `Cc1ccc(-c2cccc(N3CCC(NC4CCOCC4)CC3)c2)cc1`, the cytotoxicity at 10 µM was -12.3%.

For `O=C1[C@@H]2CN(c3ncccc3Cl)C[C@]2(C(=O)O)CN1CC1CC1`, the cytotoxicity at 10 µM worked out at 1.04%.

As to `O=C1NCCCc2[nH]c(-c3nc(C4CC4)no3)nc21`, the cytotoxicity at 10 µM is -5.74%.

On to `CSC(C)C(=O)N1CCC(Oc2cc(C)ccc2F)(C(=O)O)CC1` (stereo not given), for which the cytotoxicity at 10 µM amounted to 2.88%.

`OC1(CNCCc2csc(-c3ncccn3)n2)CCNC1` (stereo not given): the cytotoxicity at 10 µM was -8.44%.

Take `CC(C)c1nccc(-c2nccn2CCS(C)(=O)=O)n1`: the cytotoxicity at 10 µM came to 4.68%.

Regarding `Cc1ccc(F)cc1-n1c(CCCN2CCOCC2)n[nH]c1=O`, the cytotoxicity at 10 µM came to 7.32%.

Regarding `COc1ncc(-c2c(C#N)c(N)nc3c2CCc2[nH]ccc2-3)cn1`, the cytotoxicity at 10 µM turned out to be 6.47%.

As for `O=C(NC1CC1)c1cn(C2CCN(c3cc(C4CC4)ncn3)CC2)nn1`, the cytotoxicity at 10 µM amounted to 27.8%.

As to `Cc1ccc(CC(=O)N2CCCC(c3cc(C(N)=O)[nH]n3)C2)cn1` (stereo not given), the cytotoxicity at 10 µM was -14.2%.

`CN(C)c1ccc(C(=O)NCCCNc2ccc(C(F)(F)F)cn2)cc1`: the cytotoxicity at 10 µM was -7.66%.

Take `CC(C)(C)c1noc(CN2CCCCC2Cn2cncn2)n1` (stereo not given): the cytotoxicity at 10 µM is -2.4%.

With `O=C(CN1CCc2c(ncn2C2CC2)C1)NC1CCN(C2CC2)CC1`, the cytotoxicity at 10 µM is -8.44%.

With `CC(C(=O)NCc1cccc(N2CCCC2=O)c1)S(C)(=O)=O` (stereo not given), the cytotoxicity at 10 µM was found to be 2.66%.

Regarding `Cc1ccccc1CN1CCN(Cc2nccn2C)CC1`, the cytotoxicity at 10 µM is -10.1%.

As for `CC(NC(=O)CCOc1ccccc1Cl)c1nnc2n1CCC2` (stereo not given), the cytotoxicity at 10 µM is -6.46%.

Consider `CC(NC(=O)CCn1cncn1)c1nnc2n1CCCCC2` (stereo not given), for which the cytotoxicity at 10 µM is -9.26%.

`Cc1ncsc1CN1C[C@@H]2COC[C@]2(C(=O)NCC2CC2)C1`: the cytotoxicity at 10 µM amounted to 5.38%.

Regarding `Cc1ccc(C(=O)N2CCC3(CC2)CC(c2cnn(C)c2)CO3)cn1` (stereo not given), the cytotoxicity at 10 µM was -69.5%.

With `Cc1ccc(N2CC3(COCCN(Cc4cccnc4)C3)OCC2=O)s1` (stereo not given), the cytotoxicity at 10 µM is 2.39%.

As for `Cc1ccoc1C(=O)N1Cc2c(Cn3ccnc3)nn(C)c2C1`, the cytotoxicity at 10 µM was -68.5%.

`CCS(=O)(=O)NC[C@]12COC[C@H]1CN(Cc1cccc(OC)c1)C2`: the cytotoxicity at 10 µM is -6.23%.

As for `COCCN1CCO[C@@H]2CN(Cc3cc(OC)cc(OC)c3)C[C@@H]2C1`, the cytotoxicity at 10 µM came to 38.8%.

As for `CC1=N[C@@]2(CC[C@@H]3CN(CC(C)C)C[C@@H]32)C(=O)N1CC(C)C`, the cytotoxicity at 10 µM was -79.6%.

`c1cncc(COC[C@H]2CC[C@H]3[C@H](CCN3Cc3nccs3)O2)c1`: the cytotoxicity at 10 µM is -69.6%.

Take `c1ccc(OCc2nnc3n2CCN(CC2CC2)C3)nc1`: the cytotoxicity at 10 µM was -0.945%.

Regarding `Cc1nnn2c1COC(CNCc1ccccn1)C2` (stereo not given), the cytotoxicity at 10 µM was determined as 0.903%.

On to `CCC(=O)N1Cc2nccn2CC(CN(C)Cc2cccnc2)C1` (stereo not given), for which the cytotoxicity at 10 µM stood at 3.55%.

Take `O=C(C1CCCC1)N1CCC2(CC1)COCCN2CC1CC1`: the cytotoxicity at 10 µM was found to be 5.01%.

Turning to `COc1ccc(F)c(-c2ncccc2C(=O)N2C[C@@H]3CC[C@H]2C3)c1`, the cytotoxicity at 10 µM was -6.12%.

In the case of `COCCN1C(=O)[C@@H]2CC[C@H]1CN(S(=O)(=O)c1ccc(C#N)cc1)C2`, the cytotoxicity at 10 µM was -2.59%.

Take `CC(C)=CCN1C[C@@H]2CC[C@H]1CN(C(=O)c1ccc(S(N)(=O)=O)cc1)C2`: the cytotoxicity at 10 µM is -5.96%.
